Source: PubChem (several laboratories)
bCat nuc transl: beta-catenin nuclear translocation modulation; 190,000 tested, 0.3% active; nuclear translocation activity, % at 5 µM; HeLa beta-catenin nuclear translocation, immunofluorescence imaging;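 active means nuclear translocation activity above 50% at 5 µM, with a well cell count of 50 or more; inconclusive means wells under 50 cells across six images, flagged as toxic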;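 further: per-cell ratio of nuclear to cytoplasmic median beta-catenin stain intensity; plate controls were DMSO negative control for no effect and GSK-3 inhibitor IX positive control for full effect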
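Read-out: Nuclear/cytoplasmic beta-catenin signal ratio, % activation | Assay system: Human HeLa cell line | Times: 24 h compound exposure at 37°C, 5% CO2 | Signal: Fluorescence imaging of beta-catenin antibody stain plus DAPI | Dosing: 5 µM primary, 0.02–20 µM confirmation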
MT stabilizer: microtubule stabilizers in HeLa cells; HeLa tubulin immunostaining HCS, 24 h; share of cells brighter than vehicle mean+2SD; % tubulin-high responders, % at 10 µM; 200,000 tested, 0.83% active; AID 2205;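 active means plate Z-score above 3 for both tubulin-high and condensed-nucleus cell shares, with cell loss under 80%, at 10 µM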;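 further: anti alpha tubulin signal scored within the nucleus-defined area of each cell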
DTT redox prof: compounds producing H2O2 with reducing agent – biochemical, NIH compound library profiling, artefact control for MLSCN library redox annotation, primary screen | DTT-dependent redox cycling H2O2, phenol red/HRP absorbance; 100% = 100 µM peroxide control, 0% = buffer | activation, % at 10 µM | 200,000 tested, 0.03% active | AID 878;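 active means activation of at least 50% relative to the plate's high and low controls in the primary single-dose screen; inactive means activation below 50%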;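 further: compound incubated with DTT at 0.8 mM final as the reducing agent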
ROMK mod: human ROMK K+ channel modulation, primary screen. P48048. Tet-inducible ROMK, thallium flux fluorescence; actives lie on both sides. B-score at 10 µM. 130,000 tested, 2% active;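 active means signal ratio slope over the read window, or its plate-corrected B-score, at least 3 SD from the plate mean, either direction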;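 further: B-score of the F/F0 ratio slope over 7 to 12 s after thallium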
Target sequence (P48048 whole entry, looked up): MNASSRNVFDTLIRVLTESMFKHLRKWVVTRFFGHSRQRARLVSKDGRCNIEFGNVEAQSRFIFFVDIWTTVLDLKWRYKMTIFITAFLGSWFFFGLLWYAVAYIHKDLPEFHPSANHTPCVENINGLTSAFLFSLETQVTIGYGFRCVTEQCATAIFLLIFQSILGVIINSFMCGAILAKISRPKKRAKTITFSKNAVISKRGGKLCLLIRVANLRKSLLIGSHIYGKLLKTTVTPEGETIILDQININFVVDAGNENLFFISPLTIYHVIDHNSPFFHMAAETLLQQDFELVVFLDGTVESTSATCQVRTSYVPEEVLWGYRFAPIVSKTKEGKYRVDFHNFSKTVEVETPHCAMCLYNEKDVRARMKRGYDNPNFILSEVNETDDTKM
KCC2 mod: modulates chloride dependent transport by human KCC2 | Q9H2X9 | KCC2 cells, thallium flux FluoZin-2 fluorescence | B-score of Tl+ flux slope (higher = more flux/activation; lower = inhibition) at 10 µM | 190,000 tested, 2.2% active;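 active means thallium flux slope and its plate-corrected score both differing from the plate sample mean at a set confidence after two filtering rounds, in either direction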;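 further: slope of fluorescence scaled to starting intensity during 10 to 20 s after thallium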
ROMK hit retest: human ROMK channel modulation, retest confirmation. shares compounds with ROMK mod. ROMK thallium flux, fluorescence ratio; active compounds read low. normalized thallium flux (F/F0 slope) at 10 µM. 3,000 tested, 54% active. AID 1917;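 active means Flux at 10 µM at least 3 SD below or above vehicle control mean in one or both replicates; inconclusive means no clear call, values can overlap the other calls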
An asterisk follows results filed as active; i = inactive; ? = inconclusive; . = no result shown. Hits are enriched below; roughly 3.7% of the tested compounds scored in any of these assays.

SMILES	bCat nuc transl	MT stabilizer	DTT redox prof	ROMK mod	KCC2 mod	ROMK hit retest
Cc1cccc(C(=O)N2CCC(=O)N(C(COCc3cccc(C(F)(F)F)c3)Cc3ccccc3)CC2)c1 (stereo not drawn)	.	3	0	-3.3*	-0.9	0.058*
O=C1CC(c2cccnc2)c2cc3c(cc2N1)OCCO3 (stereo not drawn)	-2	3	-1	.	0.11	.
O=[N+]([O-])c1ccc2c(c1)/C(=N\O)c1ccccc1-2	1	.	.	-2.9*	0.19	?
Cc1c(C(=O)O)cccc1-c1ccc(/C=N/Nc2ccc(Br)cc2)o1	-1	3	0	1.7*	-1.3	0.1*
O=C(CSc1n[nH]c(=O)n1C1CC1)NCc1ccccc1Cl	-2	6	-3	-0.0056	0.067	.
COC(=O)C1CCN(c2cnccn2)CC1	-4	3	-1	.	.	0.078
Cc1cc2nnc(SCC(=O)N3C(C)CCCC3C)n2c(N)n1 (stereo not drawn)	0	8	-1	.	.	.
C=CCn1c(=N)n(CC(O)COc2ccccc2OC)c2ccccc21 (stereo not drawn)	.	7	-3	.	-0.087	.
CCCc1nnc(N2C(=O)c3cccc4cccc(c34)C2=O)s1	1	1	0	2.3*	.	0.08
CCCSc1nnc(NC(=O)Nc2ccc(F)cc2)s1	0	5	-3	-2	-0.79	0.062*
COC(=O)C1=C(C)N(C)C(=O)NC1c1cc2c(cc1[N+](=O)[O-])OCO2 (stereo not drawn)	-2	3	0	1	0.22	.
COc1ccc(CCNC(=O)COC(=O)c2ccc(N3CCCC3=O)cc2)cc1	0	4	0	1.4*	0.14	0.071
O=C1NC(=O)/C(=C/c2ccc(N3CCOCC3)o2)N1	1	.	.	.	0.55	.
CC1(C)CC(Nc2ccc(C(F)(F)F)cc2[N+](=O)[O-])CC(C)(C)N1	1	3	-3	-2.6*	-1.3	0.055*
CCOC(=O)/C=c1\s/c(=C\c2ccc3c(c2)OCCO3)c(=O)n1CC(=O)NCC1CCCO1 (stereo not drawn)	-7	2	3	-0.021	0.029	.
CCOc1cc2oc(=O)c3c(c2cc1Cl)CCC3	-1	7	10	0.37	0.31	0.086
Cc1ccc(CNC(=O)C(=O)NCC2OCCN2C(=O)c2cccs2)cc1 (stereo not drawn)	6	4	0	.	-0.16	.
CCN(CCC(=O)Nc1cc([N+](=O)[O-])ccc1OC)Cc1ccccc1	-1	3	0	-0.17	-0.037	.
COc1ccc(S(=O)(=O)N2CCC[C@H]2C(=O)NC2=NCCS2)cc1	-2	2	3	.	0.22	0.071
N#C/C(=C\c1ccc(N2CCOCC2)o1)C(=O)NC1CCCCC1	0	.	.	.	-4.4	0.035*
Cc1csc(NC(=O)c2cc(-c3ccccc3)nc3ccccc23)n1	-3	4	0	.	-0.63	0.08
O=C(Cn1ccc2ccccc2c1=O)N1CCN(c2cccc(Cl)c2)CC1	.	6	1	.	-1.2	.
CCOc1ccc2[nH]c(=O)c(CN(Cc3ccco3)C(CC)c3nnnn3Cc3ccccc3)cc2c1 (stereo not drawn)	-4	3	1	.	1.5	0.074
C#CCNc1cc(-c2ccccc2)nc2ncnn12	0	3	0	0.11	-0.18	.
O=C(CSc1ncn[nH]1)NC12CC3CC(CC(C3)C1)C2	1	1	0	3*	0.049	0.075
SMILES	bCat nuc transl	MT stabilizer	DTT redox prof	ROMK mod	KCC2 mod	ROMK hit retest
CC(C)NC(=O)CSc1nnc(-c2ccc(F)cc2)c2ccccc12	-2	2	0	0.71	-2.3	.
CC(C)OP(=O)(CCP(=O)(OC(C)C)OC(C)C)OC(C)C	0	.	.	.	1.3	.
COc1ccccc1-c1cc(-c2cc(Cl)ccc2O)n[nH]1	-6	3	-1	2.5	.	?
COc1ccccc1-c1cc(C(=O)NCCc2ccccc2)no1	.	21*	0	3.5*	.	0.076
COC(=O)c1cc(C(=O)N2CCN(c3cccc(C)c3C)CC2)cc([N+](=O)[O-])c1	91*	15*	0	2.8*	-0.82	?
O=[N+]([O-])c1ccc(Oc2cccc3cccnc23)c([N+](=O)[O-])c1	3	7	0	.	-0.29	.
CCOC(=O)N1CCN(S(=O)(=O)c2ccc3c(c2)SCC(=O)N3)CC1	-2	2	0	-4.3*	.	0.061*
Cc1n[nH]c(=O)n1-c1cccc(C(F)(F)F)c1	.	4	1	.	.	0.076
O=C(C1CCCO1)N1N=C(c2ccc(Br)cc2)CC1c1ccco1 (stereo not drawn)	-1	2	0	-3.4*	-0.62	0.058*
